The values that follow come from ChEMBL document CHEMBL4402603, “Structure-Activity Relationship of SPOP Inhibitors against Kidney Cancer” (J Med Chem, 2020).

The source made the active and inactive calls. The calls are words filed in the database; no cut-off is given here.

The target in test [1] is Speckle-type POZ protein (Homo sapiens) (UniProt O43791). The test can be described thus: Binding affinity to recombinant N-terminal GST/His-tagged MATH binding domain SPOP (unknown origin) expressed in Escherichia coli BL21 (DE3) assessed as change in melting temperature at 10 fold compound incubated for 15 mins by nano differential scanning fluorimetry (reference value: -1.7 degreeC).

Test [2] deals with A498. In words: Antiproliferative activity against human A498 cells assessed as reduction in cell viability at 30 uM incubated for 72 hrs by MTT assay relative to control. The format is functional. Particulars: A498, 72 h. A digest of the protocol:
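MTT read-out. Cells seeded at 1,000-2,200/well, grown 12 hr at 37 °C, then compound added for 72 hr. MTT for 4 hr, formazan dissolved in DMSO, absorbance at 490 nm. Untreated-cell OD taken as 100% proliferation; inhibition reported at 30 μM.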

For a further test, the system named is HK-2. In words: Cytotoxicity against human HK2 cells assessed as reduction in cell viability incubated for 72 hrs by MTT assay. Particulars: HK-2, 72 h. The format is cell-based.
The test system of test [3] is A498. The test can be described thus: Inhibition of colony formation in human A498 cells at 1 to 5 uM incubated for 12 days by crystal violet dye based assay. The format is functional, cell-based. An outline of the steps: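 Cells seeded at 1,000/well, grown 12 days at 37 °C, 5% CO2, medium renewed every 3 days. Fixed with 10% acetic acid/10% methanol for 15 min, stained with 1% crystal violet for 10 min.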

The next test deals with NCI-H1299. The test can be described thus: Cytotoxicity against human H1299 cells assessed as reduction in cell viability incubated for 72 hrs by MTT assay. The settings on record: NCI-H1299, 72 h. The format is cell-based. An outline of the steps: (§1)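 Cells maintained in DMEM/10% FBS at 37 °C, 5% CO2. Cell proliferation quantified by MTT after 72 hr compound exposure, A490 read. Untreated cells = 100%. Mean ± SD, n = 3.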

The test system of a further test is U-251. The test can be described thus: Cytotoxicity against human U251 cells assessed as reduction in cell viability incubated for 72 hrs by MTT assay. Particulars: U-251, 72 h. It counts as cell-based. A digest of the protocol: as §1
A short description of test [4]: Selectivity index, ratio of IC50 for human Hs766T to IC50 for human A498 cells.
The nature of test [5]: Selectivity index, ratio of IC50 for human H1299 to IC50 for human A498 cells.
Test [6] is described as follows: Selectivity index, ratio of IC50 for human U251 to IC50 for human A498 cells.
The target in test [7] is Speckle-type POZ protein (Homo sapiens) (UniProt O43791). In words: Binding affinity to recombinant N-terminal GST/His-tagged SPOP (unknown origin) MATH binding domain expressed in Escherichia coli BL21 (DE3) assessed as change in melting temperature at 5 fold compound by SYPRO Orange dye based differential scanning fluorimetry (reference value: -1.7 degreeC).
Test [8] addresses T1, Speckle-type POZ protein/PTEN (Homo sapiens) (UniProt P60484+O43791). The test can be described thus: Inhibition of SPOP/PTEN interaction in human A498 cells assessed as increase in SPOP level at 1 to 50 uM incubated for 20 mins by DARTS based Western blot analysis. It counts as cell-based. An outline of the steps:
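DARTS. Lysates of 1×10⁶ cells in TNC buffer, 120 μg per tube, incubated with compound at 0, 1, 5, 10 or 50 μM for 20 min at rt. Pronase digestion 10 min at rt (1:1000 for A498, 1:2000 for OS-RC-2), stopped with protease inhibitors, then SPOP western blot. Triplicate experiments.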

Test [9] has as its target T1, Speckle-type POZ protein/PTEN (Homo sapiens). In words: Inhibition of SPOP/PTEN interaction in human HEK293T cells assessed as reduction in PTEN level incubated for 8 hrs by Western blot analysis. It counts as cell-based.
The target of test [10] is Speckle-type POZ protein (Homo sapiens) (UniProt O43791). In words: Inhibition of SPOP signalling in human A498 cells assessed as accumulation of DUSP7 incubated for 12 hrs by Western blot analysis. The format is cell-based. An outline of the steps:
(§2)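 Cells exposed 12 hr to inhibitor at graded concentrations, RIPA lysates normalized by BCA. 12% SDS-PAGE, nitrocellulose transfer, milk block, primary antibody at 4 °C overnight, HRP secondary, ECL. GAPDH loading control.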

Test [11] has the same target. In words: Inhibition of SPOP signalling in human A498 cells assessed as reduction in ERK phosphorylation at 0.5 to 10 uM incubated for 12 hrs by Western blot analysis. The format is cell-based. An outline of the steps:
as §2

Test [12] shares this target. The test can be described thus: Inhibition of SPOP signalling in human OS-RC2 cells assessed as reduction in ERK phosphorylation at 0.5 to 15 uM incubated for 12 hrs by Western blot analysis. It counts as cell-based. A digest of the protocol:
as §2

The target is the same in test [13]. In words: Inhibition of SPOP signalling in human OS-RC2 cells assessed as effect on total AKT level at 0.5 to 15 uM incubated for 12 hrs by Western blot analysis. It counts as cell-based. An outline of the steps: as §2
Test [14] has the same target. The test can be described thus: Inhibition of SPOP signalling in human OS-RC2 cells assessed as effect on total ERK level at 0.5 to 15 uM incubated for 12 hrs by Western blot analysis. It counts as cell-based. A digest of the protocol: as §2
Test [15] deals with T1, Speckle-type POZ protein/PTEN (Homo sapiens). In words: Inhibition of SPOP/PTEN interaction in human HEK293T cells assessed as reduction in SPOP level incubated for 12 hr by co-immunoprecipitation based Western blot analysis.

Chain of Speckle-type POZ protein (Homo sapiens) (O43791 whole entry, the tested form may be a part): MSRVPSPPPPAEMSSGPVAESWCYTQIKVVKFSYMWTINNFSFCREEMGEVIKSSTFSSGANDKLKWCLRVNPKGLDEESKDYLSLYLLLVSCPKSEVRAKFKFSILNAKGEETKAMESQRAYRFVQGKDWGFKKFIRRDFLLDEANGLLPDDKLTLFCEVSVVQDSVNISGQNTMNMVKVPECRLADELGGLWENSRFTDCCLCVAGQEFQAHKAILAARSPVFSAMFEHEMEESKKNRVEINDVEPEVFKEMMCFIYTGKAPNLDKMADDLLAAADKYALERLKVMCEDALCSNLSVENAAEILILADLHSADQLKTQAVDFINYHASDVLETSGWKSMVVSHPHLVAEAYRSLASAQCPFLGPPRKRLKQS
T1 sequence (O43791 whole entry, looked up): as the sequence (O43791 whole entry, the tested form may be a part) above
T1 sequence (P60484 whole entry, looked up): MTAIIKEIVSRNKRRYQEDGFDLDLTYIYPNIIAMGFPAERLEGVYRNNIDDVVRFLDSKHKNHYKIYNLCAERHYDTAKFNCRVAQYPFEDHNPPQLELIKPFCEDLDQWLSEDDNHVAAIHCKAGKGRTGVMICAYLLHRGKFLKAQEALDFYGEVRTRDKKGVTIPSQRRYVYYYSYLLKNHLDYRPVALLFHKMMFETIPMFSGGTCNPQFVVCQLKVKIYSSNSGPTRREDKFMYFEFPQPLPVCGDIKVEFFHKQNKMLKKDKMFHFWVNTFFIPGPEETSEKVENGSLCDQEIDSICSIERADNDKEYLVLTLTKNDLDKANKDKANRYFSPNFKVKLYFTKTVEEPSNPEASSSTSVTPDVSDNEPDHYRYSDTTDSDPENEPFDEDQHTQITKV

Consider `Cc1cccn2c(=O)c3cc(C(=O)NCCN4CCN(C)CC4)c(=N)n(CCc4cccs4)c3nc12`, for which the ΔTm in test [1] was 3.1 °C; in [7], 3.7 °C. Also, the inhibition at 30 µM in the test on A498 [2] worked out at 85%. The values for the IC50 in the test on HK-2, in the test on NCI-H1299 and in the test on U-251 were greater than 30 µM, 10.7 µM and 10.2 µM, respectively. For the same compound, the inhibition result (in the test on A498 [3]; in [8]; in test [11]; in [12]) was “Active” in each case. The “Ratio IC50” value in test [4], in test [5] and in test [6] was greater than 5 in each case. Moreover, the inhibition entry in test [9], in [10] and in [15] was “Dose-dependent effect” in each case. For the same compound, the inhibition entry in test [13] and in [14] was “inactive” throughout.
